Data reported in ChEMBL document CHEMBL1687766, “In vitro activity of the new multivalent glycopeptide-cephalosporin antibiotic TD-1792 against vancomycin-nonsusceptible Staphylococcus isolates” (Antimicrob Agents Chemother, 2010).
Converted amounts (≈) assume the structure as drawn.

Experiments:
Assay type in all cases: functional
[1] = test system: Staphylococcus haemolyticus; assay: Antimicrobial activity against vancomycin-intermediate Staphylococcus haemolyticus after 24 hrs by microdilution method in presence of 50% human serum; conditions: for MBC / MIC50 / MIC90: Staphylococcus haemolyticus, 24 h
How it was run: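 Broth microdilution MIC/MBC (5 × 10^5 CFU/ml, 24 h, 35°C, duplicate) in 50% heat-treated (56°C, 1 h), filtered human serum plus supplemented Mueller-Hinton broth, with final broth strength 25 for TD-1792 and 50 for daptomycin. MBC was taken by plating clear wells on BHI agar.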

[2] = test system: Staphylococcus aureus; assay: Ratio of MIC for vancomycin-intermediate Staphylococcus aureus isolate MU50 in presence of 50% human serum to MIC for vancomycin-intermediate Staphylococcus aureus isolate MU50
How it was run: (§1)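 Ratio of the broth microdilution MIC (5 × 10^5 CFU/ml, 24 h, 35°C, duplicate) measured in 50% heat-treated human serum/supplemented Mueller-Hinton broth to the MIC measured in supplemented broth alone.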

[3] = test system: Staphylococcus aureus; assay: Antimicrobial activity against vancomycin-resistant Staphylococcus aureus isolate MI assessed as bacterial count at 8 times MIC after 24 hrs by colony counting method
How it was run: (§2)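 Time-kill in triplicate. Mid-exponential culture (OD600 ~0.3) diluted in supplemented Mueller-Hinton broth to 5 × 10^6 CFU/ml. Daptomycin was run at physiologic calcium, 1.1 to 1.3 mM. […] Samples at 0, 1, 4, 8 and 24 h were diluted in cold saline or vacuum filtered, then spiral-plated on BHI agar for 24 h at 35°C. Value is the log10 CFU/ml change from baseline at 24 h.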

[4] = test system: Staphylococcus aureus; assay: Antimicrobial activity against vancomycin-resistant Staphylococcus aureus isolate MI assessed as bacterial count at 16 times MIC after 24 hrs by colony counting method in presence of 50% human serum
How it was run: (§3)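 Time-kill in triplicate, starting inoculum 5 × 10^6 CFU/ml from a mid-exponential culture. Medium was 50% heat-treated, filtered human serum plus 50% broth, final 25 SMHB for TD-1792 and 50 SMHB for daptomycin. Drug at multiples of MIC. Samples to 24 h were plated on BHI agar for 24 h at 35°C. Value is the log10 CFU/ml change from baseline at 24 h.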

[5] = test system: Staphylococcus aureus; assay: Antimicrobial activity against vancomycin-resistant Staphylococcus aureus isolate MI assessed as bacterial count at 16 times MIC after 24 hrs by colony counting method; how it was run: as §2
[6] = test system: Staphylococcus aureus; assay: Antimicrobial activity against vancomycin-intermediate Staphylococcus aureus isolate NJ992 assessed as bacterial count at 16 times MIC after 24 hrs by colony counting method in presence of 50% human serum; how it was run: as §3
[7] = test system: Staphylococcus aureus; assay: Antimicrobial activity against vancomycin-intermediate Staphylococcus aureus isolate MU50 after 24 hrs by microdilution method; conditions: isolate MU50, 24 h
How it was run: (§4)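 Broth microdilution per CLSI, inoculum 5 × 10^5 CFU/ml, Mueller-Hinton broth with 12.5 μg/ml magnesium and 25 μg/ml calcium (SMHB). Daptomycin was instead tested in SMHB at physiologic calcium (final 1.1 to 1.3 mM). Incubation 24 h at 35°C; MIC read; run in duplicate. MBC from 5-μl samples of clear wells plated on BHI agar, 24 h at 35°C.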

[8] = test system: Staphylococcus aureus; assay: Antimicrobial activity against vancomycin-intermediate Staphylococcus aureus isolate MU50 assessed as bacterial count at 32 times MIC after 24 hrs by colony counting method
How it was run: (§5)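 24-h time-kill run in triplicate in supplemented Mueller-Hinton broth (12.5 μg/ml Mg, 25 μg/ml Ca), adjusted to 1.1–1.3 mM Ca for daptomycin. […] Samples were taken at 0, 1, 4, 8 and 24 h and counted on BHI agar after 24 h at 35°C. Value is log10 CFU/ml change from baseline at 24 h.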

[9] = test system: Staphylococcus haemolyticus; assay: Ratio of MIC for vancomycin-intermediate Staphylococcus haemolyticus in presence of 50% human serum to MIC for vancomycin-intermediate Staphylococcus haemolyticus; how it was run: as §1
[10] = test system: Staphylococcus aureus; assay: Antimicrobial activity against vancomycin-intermediate Staphylococcus aureus isolate NJ992 assessed as bacterial count at 32 times MIC after 24 hrs by colony counting method; how it was run: as §5
[11] = test system: Staphylococcus aureus; assay: Antimicrobial activity against vancomycin-intermediate Staphylococcus aureus isolate NJ992 assessed as bacterial count at 4 times MIC after 24 hrs by colony counting method in presence of 50% human serum
How it was run: (§6)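 Triplicate 24-h time-kill in 50% human serum (heated 56°C 1 h, filtered) mixed with supplemented Mueller-Hinton broth, giving final 25 μg/ml Ca broth strength for TD-1792 and 50 for daptomycin. […] Samples from 0 to 24 h were counted on BHI agar (35°C, 24 h). Value is log10 CFU/ml change from baseline.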

[12] = test system: Staphylococcus aureus; assay: Antimicrobial activity against vancomycin-resistant Staphylococcus aureus isolate PA after 24 hrs by microdilution method; how it was run: as §4
[13] = test system: Staphylococcus aureus; assay: Antimicrobial activity against vancomycin-intermediate Staphylococcus aureus isolate MU50 assessed as bacterial count at 4 times MIC after 24 hrs by colony counting method; how it was run: as §5
[14] = test system: Staphylococcus aureus; assay: Antimicrobial activity against vancomycin-resistant Staphylococcus aureus isolate PA assessed as bacterial count at 4 times MIC after 24 hrs by colony counting method; how it was run: as §2
[15] = test system: Staphylococcus aureus; assay: Antimicrobial activity against vancomycin-resistant Staphylococcus aureus isolate PA assessed as bacterial count at 32 times MIC after 24 hrs by colony counting method in presence of 50% human serum; how it was run: as §3
[16] = test system: Staphylococcus aureus; assay: Antimicrobial activity against vancomycin-intermediate Staphylococcus aureus isolate MU50 assessed as bacterial count at 32 times MIC after 24 hrs by colony counting method in presence of 50% human serum; how it was run: as §6
[17] = test system: Staphylococcus aureus; assay: Antimicrobial activity against vancomycin-resistant Staphylococcus aureus isolate MI after 24 hrs by microdilution method in presence of 50% human serum
How it was run: (§7)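 Broth microdilution per CLSI, inoculum 5 × 10^5 CFU/ml, 24 h at 35°C, in duplicate. Medium was 50% (vol/vol) human serum plus 50% broth, final 25 SMHB for TD-1792 and 50 SMHB for daptomycin. Serum was heated 56°C for 1 h and filtered through 0.8, 0.5 and 0.22 μm. MBC by plating clear wells on BHI agar.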

[18] = test system: Staphylococcus aureus; assay: Antimicrobial activity against vancomycin-resistant Staphylococcus aureus isolate PA assessed as bacterial count at 8 times MIC after 24 hrs by colony counting method in presence of 50% human serum; how it was run: as §3
[19] = test system: Staphylococcus aureus; assay: Antimicrobial activity against vancomycin-heteroresistant Staphylococcus aureus after 24 hrs by microdilution method in presence of 50% human serum; how it was run: as §7
[20] = test system: Staphylococcus aureus; assay: Antimicrobial activity against vancomycin-resistant Staphylococcus aureus isolate MI assessed as bacterial count at 32 times MIC after 24 hrs by colony counting method in presence of 50% human serum; how it was run: as §3
[21] = test system: Staphylococcus aureus; assay: Antimicrobial activity against vancomycin-resistant Staphylococcus aureus isolate MI assessed as bacterial count at 8 times MIC after 24 hrs by colony counting method in presence of 50% human serum; how it was run: as §3
[22] = test system: Staphylococcus aureus; assay: Antimicrobial activity against vancomycin-intermediate Staphylococcus aureus after 24 hrs by microdilution method; conditions: for MBC / MIC50 / MIC90: Staphylococcus aureus, 24 h; how it was run: as §4
[23] = test system: Staphylococcus aureus; assay: Ratio of MIC for vancomycin-intermediate Staphylococcus aureus in presence of 50% human serum to MIC for vancomycin-intermediate Staphylococcus aureus

CN[C@H](CC(C)C)C(=O)N[C@H]1C(=O)N[C@@H](CC(N)=O)C(=O)N[C@H]2C(=O)N[C@H]3C(=O)N[C@H](C(=O)N[C@H](C(=O)NCCCO/N=C(\C(=O)N[C@@H]4C(=O)N5C(C(=O)[O-])=C(C[n+]6ccccc6)CS[C@H]45)c4nc(N)sc4Cl)c4cc(O)cc(O)c4-c4cc3ccc4O)[C@H](O)c3ccc(c(Cl)c3)Oc3cc2cc(c3O[C@@H]2O[C@H](CO)[C@@H](O)[C@H](O)[C@H]2O[C@H]2C[C@](C)(N)[C@H](O)[C@H](C)O2)Oc2ccc(cc2Cl)[C@H]1O
MBC50 [1]: 0.25 µg/mL | MBC90 [1]: 0.5 µg/mL | MBC [1]: 0.03 µg/mL | MIC50 [1]: 0.25 µg/mL | MIC90 [1]: 0.5 µg/mL | Ratio [2]: 2 | log10CFU/ml [3]: 3.27 | log10CFU/ml [4]: 4.11 | log10CFU/ml [5]: 3.34 | log10CFU/ml [6]: 4.76 | MBC [7]: 0.03 µg/mL (≈ 0.0151 µM) | MIC [7]: 0.03 µg/mL (≈ 0.0151 µM) | log10CFU/ml [8]: 4.92 | Ratio [9]: 2 | log10CFU/ml [10]: 5 | log10CFU/ml [11]: 3.61 | MBC [12]: 0.125 µg/mL (≈ 0.063 µM) | MIC [12]: 0.03 µg/mL (≈ 0.0151 µM) | log10CFU/ml [13]: 3.77 | log10CFU/ml [14]: 4.06 | log10CFU/ml [15]: 5.09 | log10CFU/ml [16]: 4.81 | MBC [17]: 8 µg/mL | MIC [17]: 2 µg/mL | log10CFU/ml [18]: 4.65 | MBC [19]: 0.03 µg/mL | MIC50 [19]: 0.25 µg/mL | MIC90 [19]: 0.5 µg/mL | log10CFU/ml [20]: 4.03 | log10CFU/ml [21]: 4.06 | MBC50 [22]: 0.06 µg/mL (≈ 0.0303 µM) | MBC90 [22]: 0.125 µg/mL (≈ 0.063 µM) | MBC [22]: 0.015 µg/mL (≈ 0.00756 µM) | MIC50 [22]: 0.06 µg/mL (≈ 0.0303 µM) | MIC90 [22]: 0.125 µg/mL (≈ 0.063 µM) | Ratio [23]: 2

CCCCCCCCCC(=O)N[C@@H](Cc1c[nH]c2ccccc12)C(=O)N[C@H](CC(N)=O)C(=O)N[C@@H](CC(=O)O)C(=O)N[C@@H]1C(=O)NCC(=O)N[C@@H](CCCN)C(=O)N[C@@H](CC(=O)O)C(=O)N[C@H](C)C(=O)N[C@@H](CC(=O)O)C(=O)NCC(=O)N[C@H](CO)C(=O)N[C@@H]([C@H](C)CC(=O)O)C(=O)N[C@@H](CC(=O)c2ccccc2N)C(=O)O[C@@H]1C
MBC50 [1]: 4 µg/mL | MBC90 [1]: 8 µg/mL | MBC [1]: 1 µg/mL | MIC50 [1]: 1 µg/mL | MIC90 [1]: 4 µg/mL | Ratio [2]: 2 | log10CFU/ml [3]: 5 | log10CFU/ml [4]: 4.6 | log10CFU/ml [5]: 4.96 | log10CFU/ml [6]: 5.03 | MBC [7]: 1 µg/mL (≈ 0.617 µM) | MIC [7]: 1 µg/mL (≈ 0.617 µM) | log10CFU/ml [8]: 5.12 | Ratio [9]: 2 | log10CFU/ml [10]: 4.93 | log10CFU/ml [11]: 4.78 | MBC [12]: 0.25 µg/mL (≈ 0.154 µM) | MIC [12]: 0.25 µg/mL (≈ 0.154 µM) | log10CFU/ml [13]: 3.02 | log10CFU/ml [14]: 3.33 | log10CFU/ml [15]: 5.11 | log10CFU/ml [16]: 5.23 | MBC [17]: 1 µg/mL | MIC [17]: 0.5 µg/mL | log10CFU/ml [18]: 5.11 | MBC [19]: 1 µg/mL | MIC50 [19]: 1 µg/mL | MIC90 [19]: 4 µg/mL | log10CFU/ml [20]: 5.11 | log10CFU/ml [21]: 4.69 | MBC50 [22]: 1 µg/mL (≈ 0.617 µM) | MBC90 [22]: 2 µg/mL (≈ 1.23 µM) | MBC [22]: 0.25 µg/mL (≈ 0.154 µM) | MIC50 [22]: 1 µg/mL (≈ 0.617 µM) | MIC90 [22]: 1 µg/mL (≈ 0.617 µM) | Ratio [23]: 2
